# The list is not random: actives were taken first. Their share in the collection is about 2%.
# Neddylation inh – inhibitors of cullin neddylation, primary screen, biochemical, TR-FRET, uHTS, NAE and Ubc12; NEDD8-conjugating enzyme Ubc12 (Homo sapiens) + NEDD8-activating enzyme E1 regulatory …; calls only at 25 µM; actives 0.58% (n = 360,000); in the data active = inhibition above about 36%
# NR2E3 ag-1 – NR2E3 agonists in two-hybrid cells, primary screen, cell-based, luminescence, CHO-S, Gal4-NCOR/VP16-NR2E3; luciferase; inhibition of corepressor binding, % at 3.98 µM; actives 0.35% (n = 360,000); AID 602229, 2012;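 active = inhibition above the mean of all tested compounds plus 3 SD, cut at about 70% in these data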;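 also: higher means lower luciferase signal from less NR2E3 corepressor binding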
# Target sequence (Q9Y5X4 whole entry, looked up, the tested form may be a part): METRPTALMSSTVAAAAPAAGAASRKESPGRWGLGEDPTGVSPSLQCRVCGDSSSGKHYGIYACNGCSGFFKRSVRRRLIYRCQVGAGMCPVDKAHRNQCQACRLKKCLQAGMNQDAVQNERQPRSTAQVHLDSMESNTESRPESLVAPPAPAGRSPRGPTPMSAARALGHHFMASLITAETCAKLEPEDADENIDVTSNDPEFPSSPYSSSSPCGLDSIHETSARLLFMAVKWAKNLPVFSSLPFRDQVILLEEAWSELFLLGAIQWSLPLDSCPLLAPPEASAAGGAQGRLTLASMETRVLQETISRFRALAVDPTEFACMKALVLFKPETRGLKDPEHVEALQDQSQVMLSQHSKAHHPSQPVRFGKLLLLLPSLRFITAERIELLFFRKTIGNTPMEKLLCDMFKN
# NR1D1 modulator – modulators of Rev-erb alpha DNA binding, primary screen, biochemical, FITC-DNA, fluorescence polarization, uHTS; Rev-erbα–FITC-DNA binding, 90 min; activity, % at 10 µM; actives 0.79% (n = 370,000); AID 1259318, 2017;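 active = activity above about 14%, limit read from the data; passing the limit was not always enough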
# NR2E3 ag-2 – inhibitors of NR2E3-RetCOR corepressor binding, primary screen, NR2E3 agonist project, biochemical, TR-FRET, GST-NR2E3, biotin-RetCOR; 1536-well; Photoreceptor-specific nuclear receptor (Homo sapiens), Q9Y5X4; inhibition of corepressor binding, % at 4.78 µM; actives 0.12% (n = 320,000);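 active = percent inhibition above the cutoff of mean plus 3 SD of all tested compounds, set per screening campaign, cut at about 20% in these data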
#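 system = GST-tagged NR2E3 plus biotinylated RetCOR corepressor | input = 1.35 nM GST-NR2E3 | also added = 7 nM biotin-RetCOR | schedule = 5 h incubation at 4 °C | measured by = TR-FRET with europium anti-GST and streptavidin-D2, 340 nm excitation | read-out = percent loss of FRET ratio relative to control wells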
# PG9 Ab binder – binders of HIV-1 gp120 antibody PG9, primary screen, biochemical, TR-FRET | AID 624416, 2012 | TR-FRET gp120-PG9 antibody binding | HIV-1 gp120 / PG9 antibody interaction | actives 0.43% (n = 360,000) | inhibition, % at 6.7 µM; in the data active = inhibition above about 8.5%
# NR1D1 mod conf – modulators of Rev-erb alpha DNA binding, confirmation, biochemical, FITC-DNA, fluorescence polarization, single point; shares compounds with NR1D1 modulator; 90 min; activation, % at 25 µM; actives 61% (n = 3,000); AID 1259319, 2017;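 active = activation at or above a set limit, or at least 3 SD above the negative control mean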
# RORg DNA counter – modulation of RORgamma DNA binding, dose response, counter-screen for Rev-erb alpha modulator project, biochemical, fluorescence polarization, FITC-DNA | shares compounds with NR1D1 modulator | purified RORgamma protein-FITC-DNA binding | IC50, µM | actives 8% (n = 910) | AID 1259320, 2017;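 active = Compounds whose fitted half-maximal concentration for disrupting protein-DNA binding is below 10 micromolar; the record names Rev-erb in its text, so the target is in doubt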
# Numbers stand for hits; i = inactive; nt = no result shown.
SMILES,Neddylation inh,NR2E3 ag-1,NR1D1 modulator,NR2E3 ag-2,PG9 Ab binder,NR1D1 mod conf,others
CCOc1ccc(-n2cc(C(=O)Nc3cccc(C)n3)c3cc(OC)c(OC)cc3c2=O)cc1,i,i,35,i,i,i,
Cn1cc(C2=C(c3ccc(Cl)cc3Cl)C(=O)NC2=O)c2ccccc21,i,i,36,i,i,20,
CCOC(=O)C1=C(C)NC(C)=C(C(=O)OCC)C1C(=O)OCC(=O)Nc1ccc(NC(C)=O)cc1,i,i,i,nt,i,nt,
N#CCCn1cc(/C=C(\C#N)c2nc3ccccc3s2)c(-c2ccc(F)cc2)n1,i,i,45.3,i,i,34.9,
O=c1[nH]c(=O)n(CCc2ccc(F)cc2)c(O)c1C=NCc1ccc2c(c1)OCO2,i,i,21.0,i,i,26.3,
CCOC(=O)/C(C#N)=C/Nc1cc(C(=O)OCC)cc2c(OC)c(OC)ccc12,nt,i,30.8,nt,i,i,
Cc1cc(C(=O)CSc2nnc(N)s2)c(C)n1Cc1cccs1,i,i,i,i,i,nt,
O=C(Cn1nc(-c2cccs2)ccc1=O)Nc1ccc(Br)cc1,i,i,i,i,i,nt,
COc1cc(OC)cc(C(=O)Nc2nc3ccc(S(C)(=O)=O)cc3s2)c1,i,i,33.1,i,i,21.3,
COC(=O)c1c(N)[nH]c(C(=O)c2ccccc2)c1-c1ccc(Cl)cc1,i,i,i,nt,i,nt,
COc1ccc(Cl)cc1Nc1nc(C)nc2c1oc1ccccc12,i,i,15,i,i,23,
Cn1c(=O)c2ccccc2n(C)c1=O,nt,nt,i,nt,i,nt,
CC(C)NC(=O)/C(C#N)=C/c1ccc(N(C)C)o1,i,i,24.8,i,i,i,
CCCc1cc(=O)oc2cc(C)cc(OC(C)C(=O)NCc3ccncc3)c12 (stereo not given),nt,i,23.4,i,i,21.2,
Cc1noc(C)c1C(=O)Nc1nc(-c2cc(F)ccc2F)cs1,i,i,i,nt,i,nt,
O=C(O)c1cccc(-c2ccc(/C=N/Nc3ccc([N+](=O)[O-])cc3)o2)c1,i,i,i,i,i,nt,
O=C(Nc1ccc2c(c1)C(=O)NC2=O)c1ccc2ncsc2c1,i,i,56.8,i,i,53.5,RORg DNA counter=6.01
CCOCCCNc1nc2c(-c3ccccc3)nnn2c2ccccc12,i,i,26,i,i,i,
CCCC(=O)N1CCC[C@]2(CC[C@@H](CCC(=O)N(CC)CC)O2)C1,nt,nt,i,nt,nt,nt,
CS(=O)(=O)Nc1ccc(-c2ccc(/C=C3\SC(N)=NC3=O)o2)cc1,i,i,44,i,i,33,RORg DNA counter=i
Cc1ccc(/C=C2/Sc3ccc(C(=O)NCc4ccccn4)cc3NC2=O)cc1,nt,i,i,i,i,nt,
Cc1ccc(N(Cc2cc3ccc(C)cc3[nH]c2=O)S(=O)(=O)c2ccccc2)cc1,i,i,33.6,i,i,19.1,
O=C(Nc1ccc(Cl)cn1)c1cc2c(s1)-c1ccccc1OC2,nt,i,30,i,i,i,
COc1nc(-c2ccc(C)cc2)ccc1-c1noc(-c2cccnc2)n1,i,i,21.9,i,i,i,
Cc1cc(=O)oc2cc(OCC3CC(c4ccc(Cl)cc4)=NO3)ccc12 (stereo not given),i,i,80,i,i,72,RORg DNA counter=i
O=C1NC(=S)SC1=Cc1cc(Br)ccc1O,i,i,i,nt,i,nt,
CCCc1cc(=O)oc2cc(C)cc(OCC(=O)Nc3ccc(S(N)(=O)=O)cc3)c12,i,i,135.2,i,i,150.8,RORg DNA counter=i
CC(C)c1nc2sc3c(=O)[nH]cnc3c2c2c1CCCC2,i,i,24.6,i,i,i,
COc1nc(-c2ccccc2)ccc1-c1noc(-c2cccnc2)n1,i,i,34.5,i,i,i,
